Measurements: ChEMBL document CHEMBL5316332 (J Med Chem, 2023)
Activity calls are given as the source filed them. The rule behind the calls is not given here.

Key:
HUVEC [1] = test: Inhibition of BMP signalling pathway in BMP9-stimulated human HUVEC cells assessed as decrease in SMAD5 phosphorylation at 25 uM preincubated for 30 mins followed by BMP2 stimulation and measured after 15 mins by Western blot analysis; assay type: cell-based; details: time 45.0 min
Summary of the method: (§1)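 HUVECs, about 3 × 10^5 per well, starved overnight in Kaighn's F-12 with 0.5% FBS and 30 μg/mL endothelial cell growth supplement. Pretreated 30 min with inhibitor, then stimulated with 0.5 ng/mL BMP9. Lysed in M-PER with protease and phosphatase inhibitors. Western blot for pSMAD1/5, SMAD1 and SMAD5, quantified by densitometry.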

HUVEC [2] = test: Inhibition of BMP signalling pathway in BMP9-stimulated human HUVEC cells assessed as decrease in SMAD1 phosphorylation at 25 uM preincubated for 30 mins followed by BMP2 stimulation and measured after 15 mins by Western blot analysis; assay type: cell-based; details: time 45.0 min; summary of the method: as §1
[3] = target: T1, Bone morphogenetic protein receptor type-2 (Homo sapiens) (UniProt Q13873); test: Inhibition of human BMPR2 at 1 uM by DiscoveRx Kinomescan method
T1 sequence (whole entry): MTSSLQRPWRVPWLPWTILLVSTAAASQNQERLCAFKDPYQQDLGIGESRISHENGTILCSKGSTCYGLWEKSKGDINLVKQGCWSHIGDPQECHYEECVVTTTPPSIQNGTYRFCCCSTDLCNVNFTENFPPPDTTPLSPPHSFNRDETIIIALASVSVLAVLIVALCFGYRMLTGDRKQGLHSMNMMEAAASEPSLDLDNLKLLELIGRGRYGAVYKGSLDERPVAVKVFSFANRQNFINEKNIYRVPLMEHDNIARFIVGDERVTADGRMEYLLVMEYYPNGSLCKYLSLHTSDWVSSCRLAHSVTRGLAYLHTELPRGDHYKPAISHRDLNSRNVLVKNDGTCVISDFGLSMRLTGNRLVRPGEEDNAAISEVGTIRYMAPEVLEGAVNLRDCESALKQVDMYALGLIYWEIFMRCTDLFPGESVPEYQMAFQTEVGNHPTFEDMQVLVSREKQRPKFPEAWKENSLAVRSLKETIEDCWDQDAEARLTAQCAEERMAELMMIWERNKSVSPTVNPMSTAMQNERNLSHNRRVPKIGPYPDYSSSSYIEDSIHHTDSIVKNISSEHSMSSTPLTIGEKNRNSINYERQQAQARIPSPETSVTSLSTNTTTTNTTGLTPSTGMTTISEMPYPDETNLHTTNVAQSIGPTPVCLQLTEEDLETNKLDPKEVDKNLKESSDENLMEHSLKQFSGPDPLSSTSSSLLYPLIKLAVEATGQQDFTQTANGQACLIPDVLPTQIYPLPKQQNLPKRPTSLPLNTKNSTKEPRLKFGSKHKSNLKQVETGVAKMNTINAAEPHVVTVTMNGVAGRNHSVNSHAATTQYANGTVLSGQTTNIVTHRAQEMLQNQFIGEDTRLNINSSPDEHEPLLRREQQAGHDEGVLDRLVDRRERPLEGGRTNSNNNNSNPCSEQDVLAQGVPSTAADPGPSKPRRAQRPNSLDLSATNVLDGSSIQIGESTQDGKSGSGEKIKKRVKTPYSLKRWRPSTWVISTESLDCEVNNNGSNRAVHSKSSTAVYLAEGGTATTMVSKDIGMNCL
Summary of the method: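 Outsourced KINOMEscan panel of 403 kinases, with compound at 1 μM.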

[4] = target: T2, Activin receptor type-1 (Homo sapiens) (UniProt Q04771); test: Inhibition of ACVR1 (unknown origin) by LanthaScreen TR-FRET assay
T2 sequence (whole entry): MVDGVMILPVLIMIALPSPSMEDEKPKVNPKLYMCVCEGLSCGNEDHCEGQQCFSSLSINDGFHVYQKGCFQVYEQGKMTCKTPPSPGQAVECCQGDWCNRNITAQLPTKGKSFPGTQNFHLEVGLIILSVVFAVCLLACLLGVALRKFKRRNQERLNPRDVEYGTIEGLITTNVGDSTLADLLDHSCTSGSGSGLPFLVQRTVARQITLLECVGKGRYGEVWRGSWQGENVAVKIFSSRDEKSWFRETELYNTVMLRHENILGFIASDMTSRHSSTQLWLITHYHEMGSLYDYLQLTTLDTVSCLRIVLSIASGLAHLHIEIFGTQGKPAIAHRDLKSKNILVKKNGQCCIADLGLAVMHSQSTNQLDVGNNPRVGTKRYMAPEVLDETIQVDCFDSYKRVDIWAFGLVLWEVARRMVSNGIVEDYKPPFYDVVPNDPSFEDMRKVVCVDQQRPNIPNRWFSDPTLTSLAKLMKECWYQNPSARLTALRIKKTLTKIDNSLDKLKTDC
Summary of the method: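 Outsourced SelectScreen profiling using a LanthaScreen TR-FRET binding format, in which a tight-binding tracer is displaced from the kinase.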

Row | SMILES | inhibition (HUVEC [1]) | inhibition (HUVEC [2]) | inhibition [3] | inhibition [4]
1 | NC(=O)c1cccc(CNC(=O)c2ccc3nc(-c4ccc5cnccc5c4)n(C4CCCC4)c3c2)c1 | Active | Active |  | 
2 | CNC(=O)[C@@H]1CC[C@@H](n2c(-c3ccc4cnccc4c3)nc3ccc(C(=O)NCc4cccc(C(N)=O)c4)cc32)C1 |  |  | Active | 
3 | COc1cnc(Nc2cccc(S(N)(=O)=O)c2)nc1N1CCN(c2ccccc2)C(=O)C1 | Active | Active |  | inactive
